Laboratory results published in ChEMBL document CHEMBL1153214, “Synthesis and PGE(2) production inhibition of 1H-furan-2,5-dione and 1H-pyrrole-2,5-dione derivatives” (Bioorg Med Chem Lett, 2010).

How the values were obtained:
[1] = system: RAW264.7; assay: Antiinflammatory activity in mouse RAW264.7 cells assessed as inhibition of LPS-induced PGE2 production by EIA; assay type: functional, cell-based
Outline: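 RAW 264.7 macrophages seeded at 10⁵ cells/well in 96-well plates. Cells pretreated with test samples at increasing concentrations or NS398 as positive control, then stimulated with LPS 1 µg/ml for the indicated time. PGE₂ in the medium quantified by EIA. IC50 derived; experiments run at least three times.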

[2] = system: RAW264.7; assay: Cytotoxicity against LPS-stimulated mouse RAW264.7 cells assessed as cell viability after 24 hrs by MTT assay; assay type: cell-based; conditions: RAW264.7, 24 h
Outline: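 RAW 264.7 cells plated at 10⁵ cells/well in 96-well plates, treated with various concentrations of compounds in the presence of LPS. Viability read by colorimetric MTT assay 24 h after treatment.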

[3] = target: T1, Prostaglandin G/H synthase 2 (Homo sapiens, UniProt P35354); assay: Inhibition of COX2 assessed as PGF2alpha level by EIA
T1 sequence (P35354 whole entry): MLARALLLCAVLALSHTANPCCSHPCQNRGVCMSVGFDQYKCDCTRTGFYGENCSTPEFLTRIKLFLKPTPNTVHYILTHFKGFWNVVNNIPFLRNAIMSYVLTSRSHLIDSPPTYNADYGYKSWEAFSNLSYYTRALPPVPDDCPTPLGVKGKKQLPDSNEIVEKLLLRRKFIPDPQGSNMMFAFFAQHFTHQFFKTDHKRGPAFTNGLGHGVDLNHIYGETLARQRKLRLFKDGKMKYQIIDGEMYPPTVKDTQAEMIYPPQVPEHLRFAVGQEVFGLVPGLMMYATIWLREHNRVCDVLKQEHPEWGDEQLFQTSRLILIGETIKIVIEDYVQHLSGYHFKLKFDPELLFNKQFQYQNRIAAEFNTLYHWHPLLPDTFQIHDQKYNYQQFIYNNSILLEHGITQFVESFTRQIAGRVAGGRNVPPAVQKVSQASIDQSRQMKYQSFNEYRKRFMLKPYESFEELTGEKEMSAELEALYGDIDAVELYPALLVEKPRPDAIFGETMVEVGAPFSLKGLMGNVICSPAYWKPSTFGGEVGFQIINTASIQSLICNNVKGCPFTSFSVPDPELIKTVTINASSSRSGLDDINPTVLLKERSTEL

[4] = Mus musculus, RAW264.7, read-out: IC50

Structure (SMILES) | IC50 [1, 4] [µM] | IC50 [3] [µM] | IC50 ([1]; raw264.7) | IC50 [2] [µM]
O=C1NC(=O)C(c2ccccc2)=C1c1ccccc1 | 27.9 | – | – | 270
COc1ccc(C2=C(c3ccccc3)C(=O)NC2=O)cc1OC | 132 | – | – | 305
COc1cc(C2=C(c3ccccc3)C(=O)NC2=O)cc(OC)c1OC | 25.1 | – | – | 151
COc1cc(C2=C(c3ccccc3)C(=O)OC2=O)cc(OC)c1OC | 37.1 | – | – | 313
CS(=O)(=O)c1ccc(C2=C(c3ccc(O)cc3)C(=O)NC2=O)cc1 | – | – | Not Active | 171
O=C1NC(=O)C(c2cccc(O)c2)=C1c1ccccc1 | 13.8 | – | – | 158
O=C1NC(=O)C(c2ccc(O)c(O)c2)=C1c1ccccc1 | 2.69 | 16 | – | 207
COc1cccc(C2=C(c3ccccc3)C(=O)NC2=O)c1 | 9.95 | – | – | 260
O=C1NC(=O)C(c2ccc3c(c2)OCO3)=C1c1ccccc1 | 7.96 | – | – | 195
NS(=O)(=O)c1ccc(C2=C(c3ccccc3)C(=O)NC2=O)cc1 | – | 15.6 | – | 158
CS(=O)(=O)c1ccc(C2=C(c3ccc(F)cc3)C(=O)NC2=O)cc1 | 10.8 | – | – | 261
O=C1OC(=O)C(c2ccc3c(c2)OCO3)=C1c1ccccc1 | 7.13 | 18.5 | – | 329
CSc1ccc(C2=C(c3ccccc3)C(=O)NC2=O)cc1 | 4.73 | 16.3 | – | 152
CS(=O)(=O)c1ccc(C2=C(c3ccccc3)C(=O)NC2=O)cc1 | 2.71 | 17.5 | – | 269
O=C1NC(=O)C(c2cc(O)c(O)c(O)c2)=C1c1ccccc1 | 8.19 | 17.5 | – | 261
CS(=O)(=O)Nc1ccc([N+](=O)[O-])cc1OC1CCCCC1 [NS-398] | 4.8 | – | – | –

Now from value to molecule, other results behind:

IC50 [1, 4] [µM] | IC50 [3] [µM] | IC50 ([1]; raw264.7) | Structure (SMILES) | IC50 [2] [µM]
4.41 | 16.6 | – | CC(=O)Oc1ccc(C2=C(c3ccc(S(C)(=O)=O)cc3)C(=O)OC2=O)cc1 | 262
23.8 | – | – | COc1ccc(C2=C(c3ccc([S+](C)[O-])cc3)C(=O)OC2=O)cc1 (configuration not stated) | 284
30.5 | – | – | CSc1ccc(C2=C(c3ccc(OC(C)=O)cc3)C(=O)OC2=O)cc1 | 334
68.8 | – | – | CC(=O)Oc1ccc(C2=C(c3ccc([S+](C)[O-])cc3)C(=O)OC2=O)cc1 (configuration not stated) | 262
15.4 | – | – | CS(=O)(=O)c1ccc(C2=C(c3ccccc3)C(=O)OC2=O)cc1 | 266
0.84 | 21 | – | CSc1ccc(C2=C(c3ccc(O)cc3)C(=O)NC2=O)cc1 | 125
21.5 | – | – | C[S+]([O-])c1ccc(C2=C(c3ccccc3)C(=O)NC2=O)cc1 (configuration not stated) | 303
– | – | Not Active | COc1ccc(C2=C(c3ccc(S(C)(=O)=O)cc3)C(=O)OC2=O)cc1 | 271
5.71 | 20.1 | – | CSc1ccc(C2=C(c3ccc(NC(C)=O)cc3)C(=O)OC2=O)cc1 | 250
78.5 | – | – | CSc1ccc(C2=C(c3ccc(N(C(C)=O)C(C)=O)cc3)C(=O)OC2=O)cc1 | 277
45.2 | – | – | C[S+]([O-])c1ccc(C2=C(c3ccc(F)cc3)C(=O)NC2=O)cc1 (configuration not stated) | 242
71.3 | – | – | COc1ccc(C2=C(c3ccccc3)C(=O)OC2=O)cc1OC | 257
98.1 | – | – | C[S+]([O-])c1ccc(C2=C(c3ccc(O)cc3)C(=O)NC2=O)cc1 (configuration not stated) | 213
12.6 | – | – | COc1ccc(C2=C(c3ccc(SC)cc3)C(=O)OC2=O)cc1 | 266
3.58 | 18.5 | – | CSc1ccc(C2=C(c3ccccc3)C(=O)OC2=O)cc1 | 195
25.5 | – | – | CSc1ccc(C2=C(c3ccc(F)cc3)C(=O)NC2=O)cc1 | 121
